Laboratory results from ChEMBL document CHEMBL1795261, “HIF-1α inhibitors: synthesis and biological evaluation of novel moracin O and P analogues” (Eur J Med Chem, 2011).
The source made the active and inactive calls. The calls are words filed in the database; no cut-off is given here.

Key:
[1] = Cytotoxicity against human Hep3B cells after 24 hrs by MTT assay; assay type: cell-based, Hep 3B2
[2] = molecular target: T1, Hypoxia-inducible factor 1-alpha (Homo sapiens, UniProt Q16665); test: Inhibition of hypoxia-induced HIF1alpha activation in human Hep3B cells after 16 hrs by HRE-luciferase reporter assay; assay type: cell-based; settings: hep 3b2
Target sequence in this assay (Q16665 whole entry): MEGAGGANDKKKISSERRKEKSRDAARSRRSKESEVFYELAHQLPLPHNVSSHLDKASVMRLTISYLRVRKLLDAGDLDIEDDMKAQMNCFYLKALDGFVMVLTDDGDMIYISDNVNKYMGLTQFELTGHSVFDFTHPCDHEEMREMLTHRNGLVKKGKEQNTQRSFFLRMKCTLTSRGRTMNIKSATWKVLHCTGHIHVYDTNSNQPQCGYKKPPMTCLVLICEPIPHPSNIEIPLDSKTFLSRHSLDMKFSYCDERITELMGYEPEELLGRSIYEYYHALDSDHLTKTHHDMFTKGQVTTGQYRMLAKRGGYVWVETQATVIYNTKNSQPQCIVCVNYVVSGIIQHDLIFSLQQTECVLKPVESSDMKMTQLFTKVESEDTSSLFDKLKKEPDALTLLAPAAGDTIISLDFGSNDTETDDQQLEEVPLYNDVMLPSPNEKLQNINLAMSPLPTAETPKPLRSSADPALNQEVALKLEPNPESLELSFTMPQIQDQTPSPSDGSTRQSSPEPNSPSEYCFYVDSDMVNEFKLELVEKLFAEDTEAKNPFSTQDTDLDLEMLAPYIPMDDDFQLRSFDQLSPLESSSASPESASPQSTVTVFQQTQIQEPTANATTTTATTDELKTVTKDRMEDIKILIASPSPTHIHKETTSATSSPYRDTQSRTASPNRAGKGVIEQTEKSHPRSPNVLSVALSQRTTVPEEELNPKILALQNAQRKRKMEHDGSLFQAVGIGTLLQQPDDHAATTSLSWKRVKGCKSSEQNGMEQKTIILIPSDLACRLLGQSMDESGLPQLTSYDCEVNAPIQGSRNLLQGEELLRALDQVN

[3] = molecular target: T1, Hypoxia-inducible factor 1-alpha; test: Inhibition of hypoxia-induced HIF1alpha protein accumulation in nucleus of human Hep3B cells after 12 hrs by Western blot analysis; assay type: functional, cell-based; settings: Hep 3B2
Procedure, shortened: (§1)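 Hep3B cells were kept under normoxia or hypoxia for 12 h with or without compound. HIF-1α in nuclear extracts was detected by western blot, with the same blot reprobed for topoisomerase-I as loading control. Bands were quantified by image scanning in arbitrary units.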
Target sequence in this assay (Q16665 whole entry, looked up): as the sequence (Q16665 whole entry) above

[4] = molecular target: T1, Hypoxia-inducible factor 1-alpha; test: Inhibition of hypoxia-induced HIF1alpha protein accumulation in nucleus of human Hep3B cells after 12 hrs at 10 uM by Western blot analysis; assay type: functional, cell-based; settings: Hep 3B2; procedure, shortened: as §1
Target sequence in this assay (Q16665 whole entry, looked up): as the sequence (Q16665 whole entry) above

[5] = molecular target: T1, Hypoxia-inducible factor 1-alpha; test: Inhibition of HIF1alpha-mediated VEGF production in human Hep3B cells under hypoxic condition after 17.5 hrs by ELISA; assay type: cell-based; settings: Hep 3B2
Procedure, shortened: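 Hep3B cells were held under normoxia or hypoxia for 17.5 h with or without compound. Secreted VEGF was then measured by ELISA in the culture supernatant.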
Target sequence in this assay (Q16665 whole entry, looked up): as the sequence (Q16665 whole entry) above

Row | Compound | IC50 [1] | IC50 [2] | inhibition [3] | inhibition [4] | inhibition [5]
1 | Cc1ccc(-c2cc3cc4c(cc3o2)OC(C(C)(C)O)C4)cc1 (stereo not drawn) | > 30 µM | 0.31 µM |  |  | 
2 | COc1cc(OC)cc(-c2cc3cc4c(cc3o2)OC(C(C)(C)O)C4)c1 (stereo not drawn) | > 30 µM | 0.01 µM |  |  | 
3 | CC(C)(O)[C@H]1Cc2cc3cc(-c4cc(O)cc(O)c4)oc3cc2O1 |  | 0.00676 µM | Dose-dependent effect |  | 
4 | CC(C)(O)C1Cc2cc3cc(-c4ccncc4)oc3cc2O1 (stereo not drawn) | > 30 µM | 1.1 µM |  |  | 
5 | CC1(C)Oc2cc(OC(=O)c3ccc(OCc4ccccc4)cc3)ccc2CC1O (stereo not drawn) | > 30 µM | 12.9 µM |  |  | 
6 | CC(C)(O)C1Cc2ccc(OC(=O)c3cc(OCc4ccccc4)cc(OCc4ccccc4)c3)cc2O1 (stereo not drawn) | > 30 µM | 26.2 µM |  |  | 
7 | CCOC(=O)COc1ccc(-c2cc3cc4c(cc3o2)OC(C(C)(C)O)C4)cc1 (stereo not drawn) | > 30 µM | 0.054 µM |  |  | 
8 | CC1(C)Oc2cc(OC(=O)c3ccc(-c4ccc(F)cc4F)cc3)ccc2CC1O (stereo not drawn) | > 30 µM | 17.6 µM |  |  | 
9 | CC1(C)Oc2cc(OC(=O)c3ccc(O)c(O)c3)ccc2CC1O (stereo not drawn) | > 30 µM | > 30 µM |  |  | 
10 | CC(C)(O)C1Cc2cc3cc(-c4ccc(OCc5ccccc5)cc4)oc3cc2O1 (stereo not drawn) | > 30 µM | 0.49 µM |  |  | 
11 | COc1ccccc1-c1cc2cc3c(cc2o1)OC(C(C)(C)O)C3 (stereo not drawn) | > 30 µM | 0.58 µM |  |  | 
12 | CC1(C)Oc2cc(OC(=O)c3ccc(OCc4ccccc4)c(OCc4ccccc4)c3)ccc2CC1O (stereo not drawn) | > 30 µM | 7.3 µM |  |  | 
13 | CC(C)(O)[C@H]1Cc2cc3cc(-c4ccc(O)cc4)oc3cc2O1 | > 30 µM | 0.001 µM | Dose-dependent effect | Active | 
14 | CC(C)(O)C1Cc2cc3cc(-c4cccc(O)c4)oc3cc2O1 (stereo not drawn) | > 30 µM | 0.046 µM |  |  | 
15 | CC1(C)Oc2cc(OC(=O)c3ccc(Br)cc3)ccc2CC1O (stereo not drawn) | > 30 µM | 16.8 µM |  |  | 
16 | CC1(C)Oc2cc(OC(=O)c3cccc(OCc4ccccc4)c3)ccc2CC1O (stereo not drawn) | > 30 µM | 5.3 µM |  |  | 
17 | CC1(C)Oc2cc(OC(=O)c3ccc(-c4cccc([N+](=O)[O-])c4)cc3)ccc2CC1O (stereo not drawn) | > 30 µM | 17.5 µM |  |  | 
18 | CC1(C)Oc2cc3oc(-c4cc(O)cc(O)c4)cc3cc2CC1O (racemic) [(+/-)-MORACIN P] | > 30 µM | 10.7 µM |  |  | 

Row | Compound | IC50 [1] | IC50 [2] | inhibition [3] | inhibition [4] | inhibition [5]
19 | COc1cccc(-c2ccc(C(=O)Oc3ccc4c(c3)OC(C(C)(C)O)C4)cc2)c1 (stereo not drawn) | > 30 µM | > 30 µM |  |  | 
20 | CC(C)(O)C1Cc2cc3cc(-c4cc(F)cc(F)c4)oc3cc2O1 (stereo not drawn) | > 30 µM | 0.36 µM |  |  | 
21 | CC1(C)Oc2cc3oc(-c4cc(O)cc(O)c4)cc3cc2C[C@H]1O [MORACIN P] |  | 0.0107 µM |  |  | 
22 | CC1(C)Oc2cc(OC(=O)c3ccc(-c4cccc(C#N)c4)cc3)ccc2CC1O (stereo not drawn) | > 30 µM | > 30 µM |  |  | 
23 | CC(C)(O)C1Cc2cc3cc(-c4ccc(O)cc4)oc3cc2O1 (stereo not drawn) | > 30 µM | 0.0042 µM | Dose-dependent effect |  | Dose-dependent effect
24 | CC(C)(O)C1Cc2cc3cc(-c4cc(O)cc(O)c4)oc3cc2O1 (racemic) [MORACIN O] | > 30 µM | 0.00676 µM |  |  | 
25 | CC1(C)Oc2cc(OC(=O)c3cc(O)cc(O)c3)ccc2CC1O (stereo not drawn) | > 30 µM | > 30 µM |  |  | 
26 | COc1ccc(-c2cc3cc4c(cc3o2)OC(C(C)(C)O)C4)cc1 (stereo not drawn) | > 30 µM | 0.11 µM |  |  | 
27 | CC(C)(O)C1Cc2ccc(OC(=O)c3ccc(Br)cc3)cc2O1 (stereo not drawn) | > 30 µM | > 30 µM |  |  | 
28 | Cn1cncc1-c1cc2cc3c(cc2o1)OC(C(C)(C)O)C3 (stereo not drawn) | > 30 µM | > 0.03 µM |  |  | 
29 | CC1(C)Oc2cc(OC(=O)c3cc(OCc4ccccc4)cc(OCc4ccccc4)c3)ccc2CC1O (stereo not drawn) | > 30 µM | 2.6 µM |  |  | 
30 | CC1(C)Oc2cc(OC(=O)c3ccc(O)cc3)ccc2CC1O (stereo not drawn) | > 30 µM | > 30 µM |  |  | 
31 | CC(C)(O)C1Cc2cc3cc(-c4ccccc4)oc3cc2O1 (stereo not drawn) | > 30 µM | 0.054 µM |  |  | 
32 | COc1cccc(-c2ccc(C(=O)Oc3ccc4c(c3)OC(C)(C)C(O)C4)cc2)c1 (stereo not drawn) | > 30 µM | 17.2 µM |  |  | 
33 | CC(C)(O)C1Cc2ccc(OC(=O)c3cc(O)cc(O)c3)cc2O1 (stereo not drawn) | > 30 µM | > 30 µM |  |  | 
34 | COc1cccc(-c2cc3cc4c(cc3o2)OC(C(C)(C)O)C4)c1 (stereo not drawn) | > 30 µM | 0.007 µM |  |  | 
35 | CC(C)(O)C1Cc2ccc(OC(=O)c3ccc(-c4cccc([N+](=O)[O-])c4)cc3)cc2O1 (stereo not drawn) | > 30 µM | > 30 µM |  |  | 
